Source: ChEMBL document CHEMBL1152518, “1,2,3-Selenadiazole thioacetanilides: synthesis and anti-HIV activity evaluation” (Bioorg Med Chem, 2009)

Assays:
[1] = system: Human immunodeficiency virus 1; experiment: Antiviral activity against HIV1 3B infected in human MT4 cells assessed as inhibition of virus-induced cytopathic effect after 5 days by MTT assay; format: functional, organism-based; conditions: Human immunodeficiency virus 1, 3B, MT4, 120 h
Method in brief: (§1)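 MT-4 cells, resuspended at 6 × 10⁵ cells/ml, infected with HIV-1 IIIB or HIV-2 ROD at 100–300 CCID₅₀. Test compound stocks were made at 10× final concentration. Read after 5 days as MTT reduction to formazan, absorbance at 540 and 690 nm. Median OD of three wells. EC₅₀ is the concentration giving 50% protection against virus-induced cytopathic effect.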

[2] = system: Human immunodeficiency virus 2; experiment: Antiviral activity against HIV2 ROD infected in human MT4 cells assessed as inhibition of virus-induced cytopathic effect after 5 days by MTT assay; format: functional, organism-based; conditions: Human immunodeficiency virus 2, ISOLATE ROD, MT4, 120 h; method in brief: as §1
[3] = Cytotoxicity against mock-infected human MT4 cells after 5 days by MTT assay; format: cell-based
Method in brief: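 Mock-infected MT-4 cells at 6 × 10⁵ cells/ml, with culture medium in place of virus, exposed to compound (stocks at 10× final concentration) for 5 days. Viability read by MTT, absorbance at 540 and 690 nm, median OD of three wells. CC₅₀ is the concentration reducing OD540 of the mock-infected control by 50%.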

[4] = Selectivity index, ratio of CC50 for mock-infected human MT4 cells to EC50 for HIV1 3B infected in human MT4 cells; format: toxicity, cell-based; conditions: mock-infected (CC50) and HIV-1 3B infected (EC50)
Method in brief: (§2)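 Selectivity index is CC₅₀/EC₅₀. Both values come from MTT assays run over 5 days in MT-4 cells, mock-infected or infected with HIV-1 IIIB or HIV-2 ROD at 100–300 CCID₅₀. Median OD of three wells.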

[5] = Selectivity index, ratio of CC50 for mock-infected human MT4 cells to EC50 for HIV2 ROD infected in human MT4 cells; format: toxicity, cell-based; conditions: read-out: Ratio CC50/EC50; method in brief: as §2
[6] = target: Human immunodeficiency virus type 1 reverse transcriptase (Human immunodeficiency virus 1, UniProt Q72547); experiment: Inhibition of wild type HIV1 reverse transcriptase
[7] = target: Human immunodeficiency virus type 1 reverse transcriptase (Human immunodeficiency virus 1, UniProt Q72547, K103N/Y181C); experiment: Inhibition of HIV1 reverse transcriptase K103N/Y181C mutant

Cc1ccc(NC(=O)CSc2[se]nnc2-c2ccc(Cl)c(Cl)c2)c([N+](=O)[O-])c1
EC50 [1]: 5.42 µM
EC50 [2]: > 26.3 µM
CC50 at 120 h [3]: 26.3 µM
selectivity ratio [4]: 5
selectivity ratio [5]: < 1

O=C(CSc1[se]nnc1-c1ccc(Cl)c(Cl)c1)Nc1ccccc1[N+](=O)[O-]
EC50 [1]: ≥ 6.84 µM
EC50 [2]: > 26.6 µM
CC50 at 120 h [3]: 26.6 µM
selectivity ratio [5]: < 1

Cc1ccc2sc(NC(=O)CSc3[se]nnc3-c3ccc(Cl)c(Cl)c3)nc2c1
EC50 [1]: > 10.2 µM
EC50 [2]: > 10.2 µM
CC50 at 120 h [3]: 10.2 µM
selectivity ratio [4]: < 1
selectivity ratio [5]: < 1

CC(=O)c1ccc(NC(=O)CSc2[se]nnc2-c2ccc(Cl)c(Cl)c2)c(Br)c1
EC50 [1]: 2.45 µM
EC50 [2]: > 18.9 µM
CC50 at 120 h [3]: 18.9 µM
selectivity ratio [4]: 8
selectivity ratio [5]: < 1

COC(=O)c1ccsc1NC(=O)CSc1[se]nnc1-c1ccc(Cl)c(Cl)c1
EC50 [1]: > 22 µM
EC50 [2]: > 22 µM
CC50 at 120 h [3]: 22 µM
selectivity ratio [4]: < 1
selectivity ratio [5]: < 1

Cc1ccc(NC(=O)CSc2[se]nnc2-c2ccc(Cl)c(Cl)c2)cc1
EC50 [1]: 6.65 µM
EC50 [2]: > 13.3 µM
CC50 at 120 h [3]: 13.3 µM
selectivity ratio [4]: 2
selectivity ratio [5]: < 1

Cc1cccc(NC(=O)CSc2[se]nnc2-c2ccc(Cl)c(Cl)c2)c1C
EC50 [1]: > 12.8 µM
EC50 [2]: > 12.8 µM
CC50 at 120 h [3]: 12.8 µM
selectivity ratio [4]: < 1
selectivity ratio [5]: < 1

O=C(CSc1[se]nnc1-c1ccc(Cl)c(Cl)c1)Nc1cccnc1Cl
EC50 [1]: > 24.8 µM
EC50 [2]: > 24.8 µM
CC50 at 120 h [3]: 24.8 µM
selectivity ratio [4]: < 1
selectivity ratio [5]: < 1

Cc1cc(C)c(-n2nnnc2SCC(=O)Nc2ccccc2Cl)c(C)c1
IC50 [6]: 0.005 µM

O=C(CSc1[se]nnc1-c1ccc(Cl)c(Cl)c1)Nc1ccccc1
EC50 [1]: ≥ 6.07 µM
EC50 [2]: > 19 µM
CC50 at 120 h [3]: 19 µM
selectivity ratio [4]: 63
selectivity ratio [5]: < 1

Cc1ccc(NC(=O)CSc2[se]nnc2-c2ccc(Cl)c(Cl)c2)c(Br)c1
EC50 [1]: ≥ 8.71 µM
EC50 [2]: > 22.9 µM
CC50 at 120 h [3]: 22.9 µM
selectivity ratio [5]: < 1

O=C(CSc1[se]nnc1-c1ccc(Cl)c(Cl)c1)Nc1ccc(Cl)cc1
EC50 [1]: 5.59 µM
EC50 [2]: > 16.8 µM
CC50 at 120 h [3]: 16.8 µM
selectivity ratio [4]: 3
selectivity ratio [5]: < 1

O=C(CSc1[se]nnc1-c1ccc(Cl)c(Cl)c1)Nc1ccccc1Cl
EC50 [1]: > 23.4 µM
EC50 [2]: > 23.4 µM
CC50 at 120 h [3]: 23.4 µM
selectivity ratio [4]: < 1
selectivity ratio [5]: < 1

Cc1ccccc1NC(=O)CSc1[se]nnc1-c1ccc(Cl)c(Cl)c1
EC50 [1]: 5.56 µM
EC50 [2]: > 22.3 µM
CC50 at 120 h [3]: 22.3 µM
selectivity ratio [4]: 4
selectivity ratio [5]: < 1

O=C(CSc1[se]nnc1-c1ccc(Cl)c(Cl)c1)Nc1ccccc1Br
EC50 [1]: > 23.6 µM
EC50 [2]: > 23.6 µM
CC50 at 120 h [3]: 23.6 µM
selectivity ratio [4]: < 1
selectivity ratio [5]: < 1

O=C(CSc1[se]nnc1-c1ccc(Cl)c(Cl)c1)Nc1ccccn1
EC50 [1]: > 31.4 µM
EC50 [2]: > 31.4 µM
CC50 at 120 h [3]: 31.4 µM
selectivity ratio [4]: < 1
selectivity ratio [5]: < 1

O=C(CSc1[se]nnc1-c1ccc(Cl)c(Cl)c1)Nc1nccs1
EC50 [1]: > 8.68 µM
EC50 [2]: > 8.68 µM
CC50 at 120 h [3]: 8.68 µM
selectivity ratio [4]: < 1
selectivity ratio [5]: < 1

O=C(CSc1[se]nnc1-c1ccc(Cl)c(Cl)c1)Nc1ccccc1F
EC50 [1]: > 26.9 µM
EC50 [2]: > 26.9 µM
CC50 at 120 h [3]: 26.9 µM
selectivity ratio [4]: < 1
selectivity ratio [5]: < 1

Cc1ccc(NC(=O)CSc2nnc(C)n2-c2ccccc2)c(Br)c1
EC50 [6]: 0.1 µM
EC50 [7]: 1.3 µM

Cc1ccc(-n2c(C)nnc2SCC(=O)Nc2ccccc2)cc1
EC50 [6]: 2.05 µM

Cc1cccc(C)c1NC(=O)CSc1[se]nnc1-c1ccc(Cl)c(Cl)c1
EC50 [1]: > 7 µM
EC50 [2]: > 7 µM
CC50 at 120 h [3]: 7 µM
selectivity ratio [4]: < 1
selectivity ratio [5]: < 1
